SUMO Mot1 rescue = yeast Mot1-301 growth rescue at high temperature, primary screen, SUMOylation pathway inhibitor project, S. cerevisiae, ATP luminescence, 38.5C; 320,000 tested, 1% active; S. cerevisiae Mot1-301 growth rescue; percent above DMSO median, 100 means doubled; growth rescue, % at 18.8 µM; AID 2716, 2010;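 active = every valid replicate shows activation above 250% relative to neutral control wells; inactive = the rest, any valid replicate at or below 250%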;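 note: OY570 slx delta 5 strain wells were the positive control but not used for scaling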
T cruzi repl = inhibitors of intracellular T. cruzi growth, primary screen, luminescence, NIH3T3 host cells | T. cruzi beta-gal in NIH3T3, 90 h | inhibition, % (test concentration not listed) | 300,000 tested, 1.4% active;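 active = mean inhibition across valid replicates above about 55%, limit read from the data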;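 note: signal also drops with host cell toxicity which is not excluded here; 0% = plate median of DMSO wells and 100% = zero luminescence signal; higher percent means less beta-gal luminescence so fewer parasites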
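System: Mouse NIH/3T3 fibroblasts infected with β-gal-expressing T. cruzi Tulahuen C4 | Quantity: NIH/3T3 cells, 5,000 per well | Reagent: 5000 reporter trypomastigotes per well | Dosing: Compound pinned at 50 nL/well, DMSO | Schedule: 3 h host attachment, then at least 90 h co-culture | Detection: GalScreen luminescence, 60 min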
WT yeast gro inh = growth inhibition of WT strain, primary screen, mitochondrial fusion inhibitor project, WT and mutant strains, chemical genetic; inhibition, % at 10 µM; mitochondrial fusion phenotypic screen; AID 1362, 2008; 190,000 tested, 2.1% active; in the data active = inhibition above about 58%; tested in S. cerevisiae
Efflux pump mplx = inhibitors of Candida efflux pumps in yeast, primary screen, S. cerevisiae, Nile Red, multiplex. S. cerevisiae Candida pump triplex. inhibition, % at 10 µM. 330,000 tested, 0.44% active. AID 485275, 2010;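 active = plate passing quality check with inhibition over a set limit, or well fluorescence over plate mean plus 4 SD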;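 note: Nile Red retained in pooled yeast measured as flow cytometry median fluorescence; 0% = buffer negative control and 100% = Enniatin B positive control; higher means more Nile Red kept so more efflux inhibition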
Beta cell apopt = inhibitors of cytokine-induced beta cell apoptosis, primary screen, luminescence; protection from apoptosis, % (no concentration beside the values); INS-1E cytokine-induced death, ATP luminescence, 48 h; percent of positive-control rescue, neutral wells zero; 300,000 tested, 0.8% active; AID 435005, 2010;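 active = Every replicate reaches about 75%, or at least half do and their mean reaches it too, limit read from the data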;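 note: 0% = cytokine-treated negative control wells and 100% = positive control rescue; higher means more ATP so stronger rescue from cytokine killing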
CSC inhib = cancer stem cell viability inhibitors, primary screen, luminescence. inhibition, % at 7.5 µM. 300,000 tested, 1.1% active. cancer stem cell-like cells viability. AID 2717, 2010; in the data active = inhibition above about 75%; tested in HMLE shEcad cells
Mot1 SUMO dose = growth restoration of Mot1-301 yeast on galactose, dose response, SUMO pathway inhibitor project, whole organism, S. cerevisiae, ATP luminescence, cherry-picked samples. shares compounds with SUMO Mot1 rescue. S. cerevisiae Mot1-301 galactose growth, 24 h; -100 = growth of slx-deleted rescue strain. growth activity, percent, % at 42 µM. 2,300 tested, under 10 active;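 active = Signal drops as the depositor expects, and the fitted half-maximal dose is no more than ten times the top valid tested dose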;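 note: more negative values mean stronger growth rescue toward the control strain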
An asterisk follows results filed as active; / = no result given; + = active, no number. Only some compounds are listed: those with a hit (about 4.8% of all), similar ones and a draw of the others.

SMILES | SUMO Mot1 rescue | T cruzi repl | WT yeast gro inh | Efflux pump mplx | Beta cell apopt | CSC inhib | Mot1 SUMO dose
CCOc1cc(NC(=O)c2cccs2)c(OCC)cc1NC(=O)CCC(=O)NCCN1CCOCC1 | 387.8* | 4.6 | 3.8 | -0.1 | -6.7 | -23.2 | 0.6
O=c1oc2ccccc2c2c1ccc1ccccc12 | / | / | / | -0.2 | / | / | /
CCOc1ccccc1N(C(=O)c1snc(C(N)=O)c1N)C(CC)C(=O)NC1CCCC1 (stereo not given) | 577.5* | 12.2 | / | 0.1 | -0.2 | / | 0.2
O=C1CN(C(=O)c2c(F)cccc2F)C(c2ccc(F)cc2)c2cc(F)ccc2N1 (stereo not given) | 677.3* | 6.5 | / | -0.2 | 2.4 | -6.0 | -0.7
Cc1ccc(C(=O)/C=C/c2ccc3c(c2)OCCO3)c(O)c1 | -12.6 | -9.2 | / | -0.1 | 2.0 | 33.9 | /
CC1CCN(C(=O)C(C)OC(=O)CSc2ccc([N+](=O)[O-])cc2)CC1 (stereo not given) | 6.0 | / | / | 0.0 | 6.3 | -15.1 | /
CCn1c(N2CCN(C(=O)C34CC5CC(CC(C5)C3)C4)CC2)nc2ccccc21 | 389.3* | 18.0 | 0.5 | 0.0 | 10.7 | 8.0 | 0.0
CCOC(=O)c1ccc(NC(=O)c2c(NC(=O)CCC(=O)O)sc3c2CCCCC3)cc1 | 630.8* | 9.9 | 6.1 | 0.2 | 3.9 | -0.4 | -0.4
OC1CN=C2CCCc3c2n(c2ccc(Cl)cc32)C1 (stereo not given) | 367.9* | 11.0 | 5.5 | 0.1 | 3.9 | -11.4 | 0.1
COc1cccc(C2CC(c3cccc(NS(C)(=O)=O)c3)=NN2C(=O)c2ccccc2)c1OC (stereo not given) | 386.9* | 3.5 | -3.0 | -2.5 | -5.8 | -7.4 | 0.1
CCN(C(=O)COC(=O)c1cc([N+](=O)[O-])ccc1N1CCOCC1)C1CCCCC1 | 537.7* | 4.7 | / | 0.0 | -2.2 | 17.0 | 1.1
COc1ccc(S(=O)(=O)NCC(=O)N(CC(=O)NCC2CCCO2)c2ccccc2C)cc1 (stereo not given) | 920.9* | 2.8 | 2.5 | 0.4 | -5.1 | / | 0.9
Cc1cc(NC(=O)CC2CCCC2)ccc1Br | 386.0* | -8.7 | / | 0.0 | 0.4 | -7.4 | -0.7
c1coc(Cn2c(-c3ccco3)nc3ccccc32)c1 | -4.9 | -8.8 | -4.0 | -0.1 | -1.5 | -3.9 | /
Cc1cccc(NC(=O)CCc2ccccc2)c1 | 519.6* | 3.4 | 5.2 | 0.2 | -0.9 | 14.0 | -0.2
O=C(CCNS(=O)(=O)c1ccc(Br)cc1)NC1CCC(O)CC1 (stereo not given) | -8.1 | / | / | -0.1 | -3.5 | -8.1 | /
CC(C)CCNC(=O)C(c1cccnc1)N(CCc1ccccc1)C(=O)Cn1nnc2ccccc21 (stereo not given) | -4.9 | 23.1 | -3.7 | 0.0 | -1.2 | / | /
COc1ccc(CN2C(=O)C(=O)N(CC(N)=O)C2=O)cc1 | 719.3* | -1.1 | -14.3 | 0.0 | / | 7.0 | 0.5
OC(COCc1cccs1)CN1CCCCCC1 (stereo not given) | + | 12.7 | 11.4 | 0.0 | -0.1 | 8.5 | -0.2
Cc1oc(-c2ccc(Cl)cc2)nc1CN1CCC(C(=O)NCCCN2CCOCC2)CC1 | 2.1 | 25.7 | -1.7 | 0.0 | -9.7 | 7.5 | /
COc1ccc(NC(=S)N(CCc2ccc(OC)c(OC)c2)Cc2ccccn2)cc1 | 286.8 | -11.7 | 3.1 | -0.1 | -4.3 | -12.9 | /
Cc1oc(-c2ccccc2F)nc1CS(=O)CC(=O)NCc1ccc(F)cc1 (stereo not given) | 179.8 | 9.8 | / | 0.1 | 0.5 | 8.5 | /
COc1ccccc1C(=O)NNC(=O)C(=O)N1CCCCC1 | 331.1 | -22.5 | / | 0.2 | -0.5 | 8.7 | /
Cc1ccc(C(=O)NC2CCCC2)s1 | 11.6 | 5.6 | / | -1.3 | -2.6 | 3.3 | /
CC(=O)c1ccccc1C(=O)N1CCCC(N2CCN(Cc3ccc4c(c3)OCO4)CC2)C1 (stereo not given) | 360.3* | -1.3 | / | 0.1 | 2.2 | 0.6 | 0.4

Source: PubChem BioAssay
